Test results published in ChEMBL document CHEMBL1138529, “Efficacy, pharmacokinetics, and metabolism of tetrahydroquinoline inhibitors of Plasmodium falciparum protein farnesyltransferase” (Antimicrob Agents Chemother, 2007).

Legend:
[1] = Permeability from apical to basolateral side in human Caco-2 cells; assay type: ADME, cell-based; conditions: read-out: permeability
[2] = AUC in BALB/c mouse at 50 mg/kg, po; assay type: ADME, organism-based; design: dose 50 mg/kg, route oral; conditions: plasma
Outline: (§1)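 Three female BALB/c mice (lines for mice, 8–10 weeks) or three female Sprague-Dawley rats (10–12 weeks) per group; 50 mg/kg oral gavage in 3% EtOH-7% Tween 80-90% normal saline. Plasma sampled at set times (tail bleed in mice, saphenous vein in rats), extracted with acetonitrile plus internal standard, quantified by LC/MS; AUC as mean of three animals.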

[3] = Elimination half life in BALB/c mouse at 50 mg/kg, po; assay type: ADME, organism-based; design: dose 50 mg/kg, route oral; conditions: in vivo, read-out: beta t1/2
Outline: (§2)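 50 mg/kg by oral gavage in 3% EtOH-7% Tween 80-90% normal saline to groups of three females (BALB/c mice, 8–10 weeks, tail bleed; Sprague-Dawley rats, 10–12 weeks, saphenous vein). Plasma extracted with acetonitrile/internal standard, LC/MS; means of three animals. Oral elimination half-life depends on absorption rate as well as elimination.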

[4] = Metabolic stability in rat liver microsomes; assay type: ADME, Microsome
Outline: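 Pooled female liver microsomes at 0.5 mg/ml in 0.1 M potassium phosphate pH 7.4, 3 mM MgCl2, 1 mM EDTA, with NADPH regenerating system (1 mM NADP+, 5 mM glucose-6-phosphate, 1 U/ml G6PDH). Preincubated 10 min at 37°C, then compound added to 1 μM final. Time points quenched with 3 volumes acetonitrile plus internal standard; parent quantified by LC/MS; half-life reported.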

[5] = AUC in Sprague-Dawley rat at 50 mg/kg, po; assay type: ADME, organism-based; design: dose 50 mg/kg, route oral; conditions: plasma; outline: as §1
[6] = Cmax in Sprague-Dawley rat at 50 mg/kg, po; assay type: ADME, organism-based; design: dose 50 mg/kg, route oral; conditions: in vivo; outline: as §2
[7] = Elimination half life in Sprague-Dawley rat at 50 mg/kg, po; assay type: ADME, organism-based; design: dose 50 mg/kg, route oral; conditions: in vivo, read-out: beta t1/2; outline: as §2
[8] = Inhibition of Plasmodium falciparum protein farnesyltransferase by SPA method
Plasmodium falciparum [9] = test: Antiplasmodial activity against chloroquine-sensitive Plasmodium falciparum 3D7 by [3H]hypoxanthine uptake; assay type: functional; conditions: read-out: ED50 (the source's name)
Outline: (§3)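 Asynchronous cultures at 0.5% parasitemia and 0.5% hematocrit in RPMI 1640 with 20% heat-inactivated human A+ plasma, exposed to serially diluted inhibitor (top final 5 μM, from DMSO stock) under 5% CO2/5% O2/90% N2 at 37°C for 48 h. [3H]hypoxanthine was then added for 24 h and harvested counts were background-subtracted against DMSO-only controls. ED50 came from linear regression, as the mean of duplicates.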

Plasmodium falciparum [10] = test: Antiplasmodial activity against chloroquine-resistant Plasmodium falciparum K1 by [3H]hypoxanthine uptake; assay type: functional; conditions: read-out: ED50 (the source's name); outline: as §3
[11] = AUC in Sprague-Dawley rat at 2 mg/kg, iv; assay type: ADME, organism-based; design: dose 2 mg/kg, route intravenous; conditions: plasma
Outline: (§4)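 Three female Sprague-Dawley rats per group (10–12 weeks), jugular-vein catheterized; 2 mg/kg in 3% EtOH-7% Tween 80-90% normal saline given through the catheter. Plasma drawn from the catheter at set times, acetonitrile extraction with internal standard, LC/MS quantification.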

[12] = Elimination half life in Sprague-Dawley rat at 2 mg/kg, iv; assay type: ADME, organism-based; design: dose 2 mg/kg, route intravenous; conditions: in vivo, read-out: beta t1/2; outline: as §4
[13] = Oral bioavailability in Sprague-Dawley rat; assay type: ADME, organism-based; conditions: in vivo
Outline: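 Female Sprague-Dawley rats, 10-12 weeks, three per group. Oral gavage at 50 mg/kg and jugular-catheter i.v. dose at 2 mg/kg, both in 3% EtOH-7% Tween 80-90% saline. Plasma taken over time, acetonitrile extraction with internal standard, LC/MS. Bioavailability computed as oral AUC/i.v. AUC.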

[14] = Drug metabolism in bile duct cannulated Sprague-Dawley rat assessed as radioactive drug recovery in bile at 35 mg/kg, po after 18 hrs; assay type: ADME, organism-based; design: dose 35 mg/kg, route oral; conditions: in vivo
Outline: (§5)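 Male bile-duct- and jugular-cannulated Sprague-Dawley rats (~350 g, three per compound) given 35 mg/kg 14C-labelled compound orally (80 μCi/kg) in 3% EtOH-7% Tween 80-90% saline. Urine, feces and bile collected for 18 h, cages washed with methanol-water, animals autopsied; radioactivity per matrix by liquid scintillation counting as mean % of dose.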

[15] = Drug metabolism in bile duct cannulated Sprague-Dawley rat assessed as radioactive drug recovery in urine at 35 mg/kg, po after 18 hrs; assay type: ADME, organism-based; design: dose 35 mg/kg, route oral; conditions: in vivo; outline: as §5
[16] = Drug metabolism in bile duct cannulated Sprague-Dawley rat assessed as radioactive drug recovery in feces at 35 mg/kg, po after 18 hrs; assay type: ADME, organism-based; design: dose 35 mg/kg, route oral; conditions: in vivo; outline: as §5
[17] = Drug metabolism in bile duct cannulated Sprague-Dawley rat assessed as radioactive drug recovery in gastrointestinal tract at 35 mg/kg, po after 18 hrs; assay type: ADME, organism-based; design: dose 35 mg/kg, route oral; conditions: in vivo; outline: as §5
[18] = Drug metabolism in bile duct cannulated Sprague-Dawley rat assessed as radioactive drug recovery in carcass at 35 mg/kg, po after 18 hrs; assay type: ADME, organism-based; design: dose 35 mg/kg, route oral; conditions: in vivo; outline: as §5
Rattus norvegicus [19] = test: Drug metabolism in bile duct cannulated Sprague-Dawley rat assessed as radioactive drug recovery at 35 mg/kg, po after 18 hrs; assay type: ADME, organism-based; design: dose 35 mg/kg, route oral; conditions: in vivo; outline: as §5
Rattus norvegicus [20] = test: Toxicity in bile duct cannulated Sprague-Dawley rat assessed as incidence of adverse events at 35 mg/kg, po after 18 hrs; assay type: organism-based; design: dose 35 mg/kg, route oral; conditions: in vivo
Outline: (§6)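 Male Sprague-Dawley rats, about 350 g, with jugular and bile-duct cannulae, allowed 1 week recovery; three per compound. Oral gavage 35 mg/kg in 3% EtOH-7% Tween 80-90% saline with 80 μCi/kg 14C tracer. Monitored 18 h. Plasma and blood-cell radioactivity measured by liquid scintillation counting and given as μg base equivalents/g.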

Rattus norvegicus [21] = test: Plasma concentration in bile duct cannulated Sprague-Dawley rat at 35 mg/kg, po after 0.5 hrs; assay type: ADME, organism-based; design: dose 35 mg/kg, route oral; conditions: in vivo; outline: as §6
Rattus norvegicus [22] = test: Plasma concentration in bile duct cannulated Sprague-Dawley rat at 35 mg/kg, po after 1 hr; assay type: ADME, organism-based; design: dose 35 mg/kg, route oral; conditions: in vivo; outline: as §6
Rattus norvegicus [23] = test: Plasma concentration in bile duct cannulated Sprague-Dawley rat at 35 mg/kg, po after 2 hrs; assay type: ADME, organism-based; design: dose 35 mg/kg, route oral; conditions: in vivo; outline: as §6
Rattus norvegicus [24] = test: Plasma concentration in bile duct cannulated Sprague-Dawley rat at 35 mg/kg, po after 3 hrs; assay type: ADME, organism-based; design: dose 35 mg/kg, route oral; conditions: in vivo; outline: as §6
Rattus norvegicus [25] = test: Plasma concentration in bile duct cannulated Sprague-Dawley rat at 35 mg/kg, po after 4 hrs; assay type: ADME, organism-based; design: dose 35 mg/kg, route oral; conditions: in vivo; outline: as §6
Rattus norvegicus [26] = test: Plasma concentration in bile duct cannulated Sprague-Dawley rat at 35 mg/kg, po after 6 hrs; assay type: ADME, organism-based; design: dose 35 mg/kg, route oral; conditions: in vivo; outline: as §6
Blood [27] = test: Drug level in bile duct cannulated Sprague-Dawley rat blood at 35 mg/kg, po after 0.5 hrs; assay type: ADME, organism-based; design: dose 35 mg/kg, route oral; conditions: in vivo
Outline: (§7)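 Male Sprague-Dawley rats (~350 g), jugular vein and bile duct cannulated, 1 week recovery; three per compound dosed by oral gavage with 35 mg/kg in 3% EtOH-7% Tween 80-90% normal saline plus 80 μCi/kg 14C tracer. Plasma and blood cells sampled over 18 h; radioactivity by liquid scintillation, reported as mean μg base equivalents/g.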

Blood [28] = test: Drug level in bile duct cannulated Sprague-Dawley rat blood at 35 mg/kg, po after 1 hr; assay type: ADME, organism-based; design: dose 35 mg/kg, route oral; conditions: in vivo; outline: as §7
Blood [29] = test: Drug level in bile duct cannulated Sprague-Dawley rat blood at 35 mg/kg, po after 2 hrs; assay type: ADME, organism-based; design: dose 35 mg/kg, route oral; conditions: in vivo; outline: as §7
Blood [30] = test: Drug level in bile duct cannulated Sprague-Dawley rat blood at 35 mg/kg, po after 3 hrs; assay type: ADME, organism-based; design: dose 35 mg/kg, route oral; conditions: in vivo; outline: as §7
Blood [31] = test: Drug level in bile duct cannulated Sprague-Dawley rat blood at 35 mg/kg, po after 4 hrs; assay type: ADME, organism-based; design: dose 35 mg/kg, route oral; conditions: in vivo; outline: as §7
Blood [32] = test: Drug level in bile duct cannulated Sprague-Dawley rat blood at 35 mg/kg, po after 6 hrs; assay type: ADME, organism-based; design: dose 35 mg/kg, route oral; conditions: in vivo; outline: as §7
Blood [33] = test: Drug level in bile duct cannulated Sprague-Dawley rat blood at 35 mg/kg, po after 18 hrs; assay type: ADME, organism-based; design: dose 35 mg/kg, route oral; conditions: in vivo; outline: as §7
Rattus norvegicus [34] = test: Plasma concentration in bile duct cannulated Sprague-Dawley rat at 35 mg/kg, po after 18 hrs; conditions: in vivo

SMILES | Drug uptake [14] [%] | Drug uptake [15] [%] | Drug uptake [16] [%] | Drug uptake [17] [%] | Drug uptake (Rattus norvegicus [19]) [%] | Activity (Rattus norvegicus [20]) | Cp (Rattus norvegicus [21]) [ug base equiv/g] | Cp (Rattus norvegicus [22]) [ug base equiv/g] | Cp (Rattus norvegicus [23]) [ug base equiv/g] | Cp (Rattus norvegicus [24]) [ug base equiv/g] | Drug uptake (Blood [27]) [ug base equiv/g] | Drug uptake (Blood [28]) [ug base equiv/g] | Drug uptake (Blood [29]) [ug base equiv/g] | Drug uptake (Blood [30]) [ug base equiv/g] | Drug uptake (Blood [31]) [ug base equiv/g] | Drug uptake (Blood [32]) [ug base equiv/g] | Drug uptake (Blood [33]) [ug base equiv/g] | Cp (Rattus norvegicus [34]) [ug base equiv/g] | other results
Cn1cncc1CN1CC(N(CC2CCN(C(=O)OC(C)(C)C)CC2)S(=O)(=O)c2ccccn2)Cc2cc(C#N)ccc21 (configuration not stated) | – | – | – | – | – | – | – | – | – | – | – | – | – | – | – | – | – | – | Papp A→B [1]: 15.5 ×10⁻⁶ cm/s; AUC [2]: 11.8 µM·h; half-life [3]: 54 min; half-life [4]: 10 min; AUC [5]: 30.1 µM·h; Cmax [6]: 6.3 µM; half-life [7]: 151 min; IC50 [8]: 1.5 nM; EC50 (Plasmodium falciparum [9]): 155 nM; EC50 (Plasmodium falciparum [10]): 180 nM; AUC [11]: 0.967 µM·h; half-life [12]: 55 min; bioavailability [13]: 124%
Cn1cncc1CN1CC(N(CC2CCN(C(=O)OC(C)(C)C)CC2)S(=O)(=O)c2ccccn2)Cc2cc([14C]#N)ccc21 (configuration not stated) | 26.2 | 4.3 | 26.7 | 18.2 | 92.2 | Non-toxic | 1.5 | 2.01 | 2.14 | 2.2 | 0.442 | 0.909 | 1.03 | 0.821 | 0.729 | 0.623 | 0.344 | 0.34 | Drug uptake [18]: 9.7%; Cp (Rattus norvegicus [25]): 1.92 ug base equiv/g; Cp (Rattus norvegicus [26]): 1.23 ug base equiv/g
Cn1cncc1CN1CC(N(CCn2cccc2)S(=O)(=O)c2ccccn2)Cc2cc([14C]#N)ccc21 (configuration not stated) | 27.1 | 1.6 | 33.7 | 40.3 | 104 | Non-toxic | 1.38 | 1.36 | 0.723 | 0.237 | 0.566 | 0.493 | 0.344 | 0.221 | 0.073 | 0.063 | 0.243 | 0.351 | –
